Calls of active or inactive are those of the source. The rule behind the calls is not given here.
Legend:
[1] = target: Sphingosine 1-phosphate receptor 1 (Homo sapiens, UniProt P21453); assay: Displacement of [33P]sphingosine 1 phosphate from human S1P1 receptor expressed in CHO cells; type: cell-based
[2] = target: Sphingosine 1-phosphate receptor 2 (Homo sapiens, UniProt O95136); assay: Displacement of [33P]sphingosine 1 phosphate from human S1P2 receptor expressed in CHO cells; type: cell-based
Sequence of Sphingosine 1-phosphate receptor 2 (O95136 whole entry): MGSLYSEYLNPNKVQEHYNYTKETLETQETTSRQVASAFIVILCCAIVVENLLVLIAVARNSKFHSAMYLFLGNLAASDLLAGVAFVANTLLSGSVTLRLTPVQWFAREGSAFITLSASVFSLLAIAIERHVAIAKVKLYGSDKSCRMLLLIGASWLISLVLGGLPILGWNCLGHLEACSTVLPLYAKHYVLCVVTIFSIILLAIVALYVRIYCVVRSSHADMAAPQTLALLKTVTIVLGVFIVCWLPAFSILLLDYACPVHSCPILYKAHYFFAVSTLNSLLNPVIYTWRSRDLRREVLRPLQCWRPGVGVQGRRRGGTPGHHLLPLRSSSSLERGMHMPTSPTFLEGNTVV

[3] = target: Sphingosine 1-phosphate receptor 3 (Homo sapiens, UniProt Q99500); assay: Displacement of [33P]sphingosine 1 phosphate from human S1P3 receptor expressed in CHO cells; type: cell-based
Sequence of Sphingosine 1-phosphate receptor 3 (Q99500 whole entry): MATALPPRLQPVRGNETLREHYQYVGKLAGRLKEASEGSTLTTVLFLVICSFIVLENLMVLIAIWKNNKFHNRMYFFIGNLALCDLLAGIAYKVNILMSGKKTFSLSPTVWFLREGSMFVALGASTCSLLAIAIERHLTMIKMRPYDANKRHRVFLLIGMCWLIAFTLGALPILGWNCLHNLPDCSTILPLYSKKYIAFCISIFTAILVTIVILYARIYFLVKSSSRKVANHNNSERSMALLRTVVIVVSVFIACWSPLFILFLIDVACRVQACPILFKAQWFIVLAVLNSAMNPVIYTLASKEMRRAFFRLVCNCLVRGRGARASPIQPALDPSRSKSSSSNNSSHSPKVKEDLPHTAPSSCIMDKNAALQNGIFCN

[4] = target: T1, Sphingosine 1-phosphate receptor 4 (Homo sapiens, UniProt O95977); assay: Displacement of [33P]sphingosine 1 phosphate from human S1P4 receptor expressed in CHO cells; type: cell-based
T1 sequence (O95977 whole entry): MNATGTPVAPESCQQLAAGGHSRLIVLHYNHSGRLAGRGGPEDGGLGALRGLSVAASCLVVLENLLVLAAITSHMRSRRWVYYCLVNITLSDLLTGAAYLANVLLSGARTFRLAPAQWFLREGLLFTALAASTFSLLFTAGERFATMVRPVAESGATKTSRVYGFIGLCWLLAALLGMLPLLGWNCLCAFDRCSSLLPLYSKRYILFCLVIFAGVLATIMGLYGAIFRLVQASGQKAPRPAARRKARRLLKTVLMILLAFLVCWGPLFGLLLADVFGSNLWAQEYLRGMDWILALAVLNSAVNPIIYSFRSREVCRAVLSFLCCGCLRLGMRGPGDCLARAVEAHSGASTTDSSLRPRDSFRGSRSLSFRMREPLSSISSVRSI
Summary of the method: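 Competition binding with [33P]-labeled S1P on membranes of CHO cells stably expressing each human S1P receptor. Values are the mean of n = 3 determinations.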

Mus musculus = assay: Decrease in peripheral blood lymphocytes in po dosed mouse after 3 hrs; type: functional
Summary of the method: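 Compound given orally to mice. Peripheral blood lymphocyte counts taken 3 h after dosing, expressed as average percent decrease in n = 3 animals versus controls (n = 3). ED50 from dose-titration.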

Rattus norvegicus [5] = assay: Decrease in peripheral blood lymphocyte counts in Lewis rat at 30 mg/kg, po after 24 hrs; type: functional
Summary of the method: (§1)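 Rat oral dose-titration at 1–30 mpk po. Peripheral blood lymphocyte counts and plasma compound concentrations determined 24 h postdose.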

Rattus norvegicus [6] = assay: Decrease in peripheral blood lymphocytes in Lewis rat at 1 mg/kg, po after 24 hrs relative to control; type: functional; parameters: scale not given: the % may be the effect or the level left; summary of the method: as §1
Rattus norvegicus [7] = assay: Decrease in peripheral blood lymphocyts in Lewis rat at 10 mg/kg, po after 24 hrs relative to control; type: functional; parameters: scale not given: the % may be the effect or the level left; summary of the method: as §1
[8] = Bioavailability in rat at 2 mg/kg, po and 1 mg/kg, iv; type: ADME, organism-based; settings: in vivo
Summary of the method: (§2)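 Rat PK at 2.0 mpk po and 1.0 mpk iv. Plasma compound levels measured.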

[9] = Plasma concentration in femoral artery cannulated Lewis rat at 3 mg/kg, po after 32 hrs; type: ADME, organism-based; parameters: dose 3 mg/kg, route oral
Summary of the method: (§3)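 Femoral artery cannulated Lewis rats (n = 3) got a single 3 mpk oral dose. Compound plasma concentration (nM) was measured serially over time up to 72 h postdose. Peripheral blood lymphocyte counts were taken in parallel at the same time points. The same animals were later given a second 3 mpk oral dose.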

[10] = Plasma concentration in femoral artery cannulated Lewis rat at 3 mg/kg, po after 48 hrs; type: ADME, organism-based; parameters: dose 3 mg/kg, route oral; summary of the method: as §3
[11] = Plasma concentration in femoral artery cannulated Lewis rat at 3 mg/kg, po after 56 hrs; type: ADME, organism-based; parameters: dose 3 mg/kg, route oral; summary of the method: as §3
Rattus norvegicus [12] = assay: Decrease in peripheral blood lymphocyte counts in femoral artery cannulated Lewis rat at 3 mg/kg, po after 0.25 hrs; type: functional
Summary of the method: (§4)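 Femoral artery cannulated Lewis rats (n = 3) given a single 3 mpk oral dose. PBL counts and plasma compound concentration sampled over time up to 72 h postdose. A repeat 3 mpk po challenge was given to the same animals.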

Rattus norvegicus [13] = assay: Decrease in peripheral blood lymphocyte counts in femoral artery cannulated Lewis rat at 3 mg/kg, po after 8 hrs; type: functional; summary of the method: as §4
Rattus norvegicus [14] = assay: Decrease in peripheral blood lymphocyte counts in femoral artery cannulated Lewis rat at 3 mg/kg, po after 16 hrs; type: functional; summary of the method: as §4
Rattus norvegicus [15] = assay: Decrease in peripheral blood lymphocyte counts in femoral artery cannulated Lewis rat at 3 mg/kg, po after 20 hrs; type: functional; summary of the method: as §4
Rattus norvegicus [16] = assay: Decrease in peripheral blood lymphocyte counts in femoral artery cannulated Lewis rat at 3 mg/kg, po after 24 hrs; type: functional; summary of the method: as §4
Rattus norvegicus [17] = assay: Decrease in peripheral blood lymphocyte counts in femoral artery cannulated Lewis rat at 3 mg/kg, po after 48 hrs; type: functional; summary of the method: as §4
Rattus norvegicus [18] = assay: Decrease in peripheral blood lymphocyte counts in femoral artery cannulated Lewis rat at 3 mg/kg, po after 56 hrs; type: functional; summary of the method: as §4
[19] = Plasma clearance in rat at 2 mg/kg, po and 1 mg/kg, iv; type: ADME, organism-based; summary of the method: as §2
[20] = Cmax in rat at 2 mg/kg, po and 1 mg/kg, iv; type: ADME, organism-based; settings: in vivo; summary of the method: as §2
Canis familiaris [21] = assay: Plasma clearance in Beagle dog at 1 mg/kg, po and 0.5 mg/kg, iv; type: ADME, organism-based, Canis lupus familiaris; settings: in vivo
Summary of the method: (§5)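 Single-dose PK at 1.0 mpk po and 0.5 mpk iv. Plasma compound levels measured.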

[22] = Volume of distribution at steady state in Beagle dog at 1 mg/kg, po and 0.5 mg/kg, iv; type: ADME, organism-based, Canis lupus familiaris; settings: in vivo, read-out: Vdss
[23] = Plasma clearance in rhesus monkey at 1 mg/kg, po and 0.5 mg/kg, iv; type: ADME, organism-based, Macaca mulatta; summary of the method: as §5
[24] = Volume of distribution at steady state in rhesus monkey at 1 mg/kg, po and 0.5 mg/kg, iv; type: ADME, organism-based, Macaca mulatta; settings: in vivo, read-out: Vdss
[25] = Cmax in rhesus monkey at 1 mg/kg, po and 0.5 mg/kg, iv; type: ADME, organism-based, Macaca mulatta; settings: in vivo; summary of the method: as §5
[26] = Bioavailability in rhesus monkey at 1 mg/kg, po and 0.5 mg/kg, iv; type: ADME, organism-based, Macaca mulatta; settings: in vivo; summary of the method: as §5
Rhesus monkey = assay: Maximal decrease in peripheral blood lymphocyte in rhesus monkey at 1 mg/kg, po after 24 hrs; type: functional, organism-based; parameters: dose 1 mg/kg; settings: Macaca mulatta
Summary of the method: (§6)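 Complete blood counts run alongside plasma concentrations after a single 1.0 mpk oral dose in beagle dog or rhesus monkey. Lymphocyte counts followed over time, with PBL lowering assessed at 24 h postdose.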

Canis familiaris [27] = assay: Maximal decrease in peripheral blood lymphocyte in Beagle dog at 1 mg/kg, po after 24 hrs; type: functional, organism-based; parameters: dose 1 mg/kg; settings: Canis lupus familiaris; summary of the method: as §6
[28] = Plasma concentration in Lewis rat at 3 mg/kg, po after 24 hrs; type: ADME, organism-based; parameters: dose 3 mg/kg, route oral; summary of the method: as §1
[29] = Plasma concentration in Lewis rat at 30 mg/kg, po after 24 hrs; type: ADME, organism-based; parameters: dose 30 mg/kg, route oral; summary of the method: as §1
[30] = Plasma concentration in femoral artery cannulated Lewis rat at 3 mg/kg, po after 1 hr; type: ADME, organism-based; parameters: dose 3 mg/kg, route oral; summary of the method: as §3
[31] = Plasma concentration in femoral artery cannulated Lewis rat at 3 mg/kg, po after 4 hrs; type: ADME, organism-based; parameters: dose 3 mg/kg, route oral; summary of the method: as §3
[32] = Plasma concentration in femoral artery cannulated Lewis rat at 3 mg/kg, po after 8 hrs; type: ADME, organism-based; parameters: dose 3 mg/kg, route oral; summary of the method: as §3
[33] = Plasma concentration in femoral artery cannulated Lewis rat at 3 mg/kg, po after 12 hrs; type: ADME, organism-based; parameters: dose 3 mg/kg, route oral; summary of the method: as §3
[34] = Plasma concentration in femoral artery cannulated Lewis rat at 3 mg/kg, po after 16 hrs; type: ADME, organism-based; parameters: dose 3 mg/kg, route oral; summary of the method: as §3
[35] = Plasma concentration in femoral artery cannulated Lewis rat at 3 mg/kg, po after 20 hrs; type: ADME, organism-based; parameters: dose 3 mg/kg, route oral; summary of the method: as §3
[36] = Plasma concentration in femoral artery cannulated Lewis rat at 3 mg/kg, po after 24 hrs; type: ADME, organism-based; parameters: dose 3 mg/kg, route oral; summary of the method: as §3
[37] = Half life in Beagle dog at 1 mg/kg, po and 0.5 mg/kg, iv; settings: in vivo

Sequence of Sphingosine 1-phosphate receptor 1 (P21453 whole entry): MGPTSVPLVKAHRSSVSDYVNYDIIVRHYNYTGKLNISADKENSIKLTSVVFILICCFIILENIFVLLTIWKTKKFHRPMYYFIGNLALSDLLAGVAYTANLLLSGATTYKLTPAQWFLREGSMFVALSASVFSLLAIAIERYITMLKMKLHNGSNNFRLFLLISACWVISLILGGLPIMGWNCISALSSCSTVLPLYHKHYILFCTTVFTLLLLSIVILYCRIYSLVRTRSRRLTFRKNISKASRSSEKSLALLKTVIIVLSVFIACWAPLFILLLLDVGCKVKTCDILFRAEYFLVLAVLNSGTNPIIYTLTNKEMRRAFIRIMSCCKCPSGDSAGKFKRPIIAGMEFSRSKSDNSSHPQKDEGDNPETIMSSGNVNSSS

IC50 [1]: 1.2 nM (antagonist)
IC50 [2]: > 10000 nM
IC50 [3]: 530 nM (antagonist)
IC50 [4]: 1600 nM (antagonist)
bioavailability [8]: 79%
concentration at 32 h [9]: 34 nM
concentration at 48 h [10]: 13 nM
concentration at 56 h [11]: 10 nM
clearance [19]: 12.3 mL/min/kg
Cmax [20]: 300 nM
clearance (Canis familiaris [21]): 2.2 mL/min/kg
Vd [22]: 1.6 L/kg
clearance [23]: 1.5 mL/min/kg
Vd [24]: 1.4 L/kg
Cmax [25]: 1800 nM
bioavailability [26]: 76%
concentration at 24 h [28]: 95 nM
concentration at 24 h [29]: 1400 nM
concentration at 1 h [30]: 270 nM
concentration at 4 h [31]: 320 nM
concentration at 8 h [32]: 310 nM
concentration at 12 h [33]: 280 nM
concentration at 16 h [34]: 170 nM
concentration at 20 h [35]: 150 nM
concentration at 24 h [36]: 120 nM
half-life [37]: 9.7 h
Structure (SMILES): O=C(O)C1CN(Cc2ccc(OCc3cc(-c4ccccc4)c(C(F)(F)F)s3)cc2)C1
ED50 (Mus musculus): 0.44 mg/kg
Activity (Rattus norvegicus [5]): 1430 µL⁻¹
Activity (Rattus norvegicus [6]): 68%
Activity (Rattus norvegicus [7]): 78%
Activity (Rattus norvegicus [12]): 4400 µL⁻¹
Activity (Rattus norvegicus [13]): 1470 µL⁻¹
Activity (Rattus norvegicus [14]): 1600 µL⁻¹
Activity (Rattus norvegicus [15]): 1530 µL⁻¹
Activity (Rattus norvegicus [16]): 1570 µL⁻¹
Activity (Rattus norvegicus [17]): 4000 µL⁻¹
Activity (Rattus norvegicus [18]): 4270 µL⁻¹
Activity (Rhesus monkey): Active
Activity (Canis familiaris [27]): Active
